Assay results from ChEMBL document CHEMBL5352471, “Design, synthesis, and pharmacological evaluations of pyrrolo[1,2-a]quinoxaline-based derivatives as potent and selective sirt6 activators” (Eur J Med Chem, 2023).
Calls of active or inactive are those of the source. The calls are words filed in the database; no cut-off is given here.

Key:
[1] = molecular target: T1, NAD-dependent protein deacylase sirtuin-6 (Homo sapiens, UniProt Q8N6T7); experiment: Activation of his6-tagged SIRT6 (unknown origin) assessed as fold activation using H3K9Ac peptide substrate incubated for 30 mins; conditions: filed as activator
T1 sequence (Q8N6T7 whole entry): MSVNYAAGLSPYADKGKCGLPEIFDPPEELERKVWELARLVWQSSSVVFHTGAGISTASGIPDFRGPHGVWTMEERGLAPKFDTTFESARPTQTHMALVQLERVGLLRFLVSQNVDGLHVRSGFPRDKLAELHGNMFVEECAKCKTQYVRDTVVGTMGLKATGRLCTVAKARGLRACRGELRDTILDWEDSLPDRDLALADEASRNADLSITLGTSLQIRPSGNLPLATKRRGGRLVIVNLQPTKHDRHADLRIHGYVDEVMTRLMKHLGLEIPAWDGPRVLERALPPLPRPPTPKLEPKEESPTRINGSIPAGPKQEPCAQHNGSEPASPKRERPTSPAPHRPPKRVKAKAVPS

[2] = Cytotoxicity against human A549-ACE2 cells assessed as inhibition of cell growth measured for 48 hrs; format: functional
[3] = molecular target: T2, NAD-dependent protein deacetylase sirtuin-1 (Homo sapiens) (UniProt Q96EB6); experiment: Activation of human SIRT1 (unknown origin) deacetylation activity using fluorogenic substrate measured upto 120 mins by microplate reader analysis
T2 sequence (whole entry): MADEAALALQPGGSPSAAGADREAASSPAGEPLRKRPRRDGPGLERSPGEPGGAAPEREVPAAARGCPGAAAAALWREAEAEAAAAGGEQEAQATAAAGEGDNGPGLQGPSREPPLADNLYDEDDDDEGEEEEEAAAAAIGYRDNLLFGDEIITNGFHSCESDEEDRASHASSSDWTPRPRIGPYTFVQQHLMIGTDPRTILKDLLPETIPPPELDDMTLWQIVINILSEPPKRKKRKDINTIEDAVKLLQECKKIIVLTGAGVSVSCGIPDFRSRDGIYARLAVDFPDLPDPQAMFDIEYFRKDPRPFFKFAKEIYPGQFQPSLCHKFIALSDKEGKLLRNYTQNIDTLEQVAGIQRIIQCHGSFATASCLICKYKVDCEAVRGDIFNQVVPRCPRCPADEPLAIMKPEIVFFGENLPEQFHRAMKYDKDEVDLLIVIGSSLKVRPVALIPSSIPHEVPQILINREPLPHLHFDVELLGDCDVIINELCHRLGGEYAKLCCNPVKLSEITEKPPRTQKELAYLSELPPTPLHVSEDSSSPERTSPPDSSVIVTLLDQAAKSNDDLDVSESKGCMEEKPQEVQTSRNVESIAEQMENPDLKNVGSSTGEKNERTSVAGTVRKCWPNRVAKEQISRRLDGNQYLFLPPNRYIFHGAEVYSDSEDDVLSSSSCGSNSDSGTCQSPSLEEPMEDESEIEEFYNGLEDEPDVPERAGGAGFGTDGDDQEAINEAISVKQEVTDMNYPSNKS
How it was run: (§1)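 Recombinant Sirt1 or Sirt2 was assayed with a kit fluoro-substrate peptide (0.1 mM stock), NAD+ (8 mM stock) and developer in a 25 µL reaction at room temperature. Fluorescence was read over 125 min, at Ex/Em 350/450 nm for Sirt1 and 490/530 nm for Sirt2.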

[4] = molecular target: NAD-dependent protein deacylase sirtuin-5, mitochondrial (Homo sapiens) (UniProt Q9NXA8); experiment: Activation of human SIRT5 (unknown origin) desuccinylation activity using fluorogenic substrate measured upto 120 mins by microplate reader analysis
Chain of NAD-dependent protein deacylase sirtuin-5, mitochondrial (Homo sapiens) (Q9NXA8 37-310 limits assumed): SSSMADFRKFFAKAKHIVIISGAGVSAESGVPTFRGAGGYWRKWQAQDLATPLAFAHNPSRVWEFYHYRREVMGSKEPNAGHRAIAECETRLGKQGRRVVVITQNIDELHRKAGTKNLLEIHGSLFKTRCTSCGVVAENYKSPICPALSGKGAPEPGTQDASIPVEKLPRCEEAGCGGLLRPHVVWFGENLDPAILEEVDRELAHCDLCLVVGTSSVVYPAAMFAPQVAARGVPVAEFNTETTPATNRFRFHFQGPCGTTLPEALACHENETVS

[5] = test system: SARS-CoV-2; experiment: Antiviral activity against SARS-CoV-2 infected in human A549-ACE2 cells assessed as viral growth inhibition; format: functional, organism-based; conditions: Severe acute respiratory syndrome coronavirus 2, A549-ACE2
[6] = molecular target: T1, NAD-dependent protein deacylase sirtuin-6; experiment: Activation of recombinant SIRT6 (unknown origin) deacetylase activity using fluoro peptide as substrate by microplate reader analysis
[7] = molecular target: T3, NAD-dependent protein deacetylase sirtuin-2 (Homo sapiens) (UniProt Q8IXJ6); experiment: Activation of human SIRT2 (unknown origin) deacetylation activity using fluorogenic substrate measured upto 120 mins by microplate reader analysis; how it was run: as §1
T3 sequence (whole entry): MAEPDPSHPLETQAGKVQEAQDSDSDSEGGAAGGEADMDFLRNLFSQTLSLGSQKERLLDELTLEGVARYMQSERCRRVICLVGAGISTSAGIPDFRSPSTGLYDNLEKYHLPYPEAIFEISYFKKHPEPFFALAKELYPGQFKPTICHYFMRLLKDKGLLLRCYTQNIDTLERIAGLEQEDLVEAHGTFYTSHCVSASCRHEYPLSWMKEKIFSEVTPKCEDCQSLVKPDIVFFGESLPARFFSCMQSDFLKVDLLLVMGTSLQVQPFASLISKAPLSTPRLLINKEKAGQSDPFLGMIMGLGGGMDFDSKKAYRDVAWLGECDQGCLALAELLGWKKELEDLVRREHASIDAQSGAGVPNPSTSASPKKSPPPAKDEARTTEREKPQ

[8] = molecular target: T1, NAD-dependent protein deacylase sirtuin-6; experiment: Activation of SIRT6 (unknown origin) deacetylase activity assessed as fold increase in maximal activation; conditions: filed as activator
[9] = molecular target: T1, NAD-dependent protein deacylase sirtuin-6; experiment: Activation of SIRT6 (unknown origin) deacetylase activity assessed as fold activation; conditions: filed as activator
How it was run: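 Recombinant Sirt6 was run in a fluorometric activity kit (FDL-type deacetylation) with a fluoro-substrate peptide (0.1 mM stock), NAD+ (8 mM stock) and developer in a 25 µL reaction at room temperature. Compounds were tested at 100 and 30 µM. Fluorescence was read at Ex/Em 490/530 nm over 125 min. Fold activation is given as mean ± SD from at least two independent experiments.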

[10] = Oral bioavailability in C57BL/6J mouse at 20 to 30 mg/kg, iv measured upto 24 hrs by LC-MS/MS analysis; format: ADME, organism-based; conditions: in vivo, dose 20-30 mg/kg

SMILES: CCCCCCCC/C=C\CCCCCCCC(=O)NCCO
- fold change (FC) [1]: 2.1

SMILES: CN(C)CCN1CCN(c2ncccc2C2Nc3ccccc3-n3cccc32)CC1 (stereo not drawn)
- CC50 [2]: > 50 µM
- Activity [3]: inactive
- Activity ([3]; filed as activator): Active
- Activity [4]: inactive
- EC50 [5]: 9.3 µM
- EC50 [6]: 48.8 µM
- Activity [7]: inactive

SMILES: c1cncc(C2Nc3ccccc3-n3cccc32)c1 (stereo not drawn)
- CC50 [2]: > 50 µM
- EC50 [5]: 50 µM
- fold change (FC) [8]: 2

SMILES: O=C(O)c1ccc2c(c1)C(=O)N(c1ccc(N(C(=O)c3c(Cl)cc(Cl)cc3Cl)C(=O)c3c(Cl)cc(Cl)cc3Cl)c(Cl)c1)C2=O
- fold change (FC) [9]: 4

SMILES: Cc1cc(F)c(Br)cc1NS(=O)(=O)c1ccc(NS(=O)(=O)c2cc(Cl)cc(Cl)c2)cc1CN1CCOC[C@H]1C
- bioavailability [10]: 93%
